Measured values taken from ChEMBL document CHEMBL1667789, “Synthesis of 4H-chromene, coumarin, 12H-chromeno[2,3-d]pyrimidine derivatives and some of their antimicrobial and cytotoxicity activities” (2011).
Active and inactive are the calls of the source. No cut-off for these calls is given here.

Legend:
Type in all cases: functional
Settings in all cases: for zone of inhibition at 25 µg/mL: read-out: DIZ
Bacillus subtilis = experiment: Antimicrobial activity against Bacillus subtilis ATCC 6633 at 25 ug/ml by agar diffusion method
In short: (§1)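 Agar diffusion on Mueller-Hinton agar. Bacterial strains came from the NODCAR Microbiology laboratory culture collection. Ampicillin was the reference standard.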

[1] = system: Staphylococcus epidermidis; experiment: Antimicrobial activity against Staphylococcus epidermidis ATCC 12228 at 25 ug/ml by agar diffusion method; in short: as §1
Candida albicans = experiment: Antifungal activity against Candida albicans ATCC 10231 at 25 ug/ml by agar diffusion method
In short: (§2)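 Agar diffusion on Sabouraud's agar. Fungal strains came from the NODCAR Microbiology laboratory culture collection. Mycostatine was the reference standard.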

Staphylococcus aureus = experiment: Antimicrobial activity against Staphylococcus aureus ATCC 29737 at 25 ug/ml by agar diffusion method; in short: as §1
Escherichia coli = experiment: Antimicrobial activity against Escherichia coli ATCC 14169 at 25 ug/ml by agar diffusion method; in short: as §1
Saccharomyces cerevisiae = experiment: Antifungal activity against Saccharomyces cerevisiae ATCC 9080 at 25 ug/ml by agar diffusion method; in short: as §2
Bacillus pumilus = experiment: Antimicrobial activity against Bacillus pumilus ATCC 14884 at 25 ug/ml by agar diffusion method; in short: as §1
[2] = system: Bordetella bronchiseptica; experiment: Antimicrobial activity against Bordetella bronchiseptica ATCC 4617 at 25 ug/ml by agar diffusion method; in short: as §1

Molecule: CCO/C=N/C1=C(C#N)C(c2ccc(Br)cc2)c2ccc(N(CC)CC)cc2O1 (stereo unspecified)
- diameter of the inhibition zone (DIZ) (Bacillus subtilis): inactive
- diameter of the inhibition zone (DIZ) [1]: inactive
- diameter of the inhibition zone (DIZ) (Candida albicans): inactive
- diameter of the inhibition zone (DIZ) (Staphylococcus aureus): inactive
- diameter of the inhibition zone (DIZ) (Escherichia coli): inactive
- diameter of the inhibition zone (DIZ) (Saccharomyces cerevisiae): inactive
- diameter of the inhibition zone (DIZ) (Bacillus pumilus): inactive
- diameter of the inhibition zone (DIZ) [2]: inactive

Molecule: CCN(CC)c1ccc2c(c1)Oc1ncn(C)c(=N)c1C2c1ccc(Cl)cc1 (stereo unspecified)
- zone of inhibition at 25 µg/mL (Bacillus subtilis): 21 mm
- zone of inhibition at 25 µg/mL [1]: 25 mm
- zone of inhibition at 25 µg/mL (Candida albicans): 14 mm
- zone of inhibition at 25 µg/mL (Staphylococcus aureus): 24 mm
- zone of inhibition at 25 µg/mL (Escherichia coli): 21 mm
- zone of inhibition at 25 µg/mL (Saccharomyces cerevisiae): 20 mm
- zone of inhibition at 25 µg/mL (Bacillus pumilus): 25 mm
- zone of inhibition at 25 µg/mL [2]: 20 mm

Molecule: CCOC(=O)C1=C(N)Oc2cc(N(CC)CC)ccc2C1c1ccc(F)cc1 (stereo unspecified)
- diameter of the inhibition zone (DIZ) (Bacillus subtilis): inactive
- zone of inhibition at 25 µg/mL [1]: 14 mm
- diameter of the inhibition zone (DIZ) (Candida albicans): inactive
- zone of inhibition at 25 µg/mL (Staphylococcus aureus): 14 mm
- diameter of the inhibition zone (DIZ) (Escherichia coli): inactive
- diameter of the inhibition zone (DIZ) (Saccharomyces cerevisiae): inactive
- diameter of the inhibition zone (DIZ) (Bacillus pumilus): inactive
- diameter of the inhibition zone (DIZ) [2]: inactive

Molecule: CCN(CC)c1ccc2c(c1)OC(N)=C(C#N)C2c1ccc(Br)cc1 (stereo unspecified)
- diameter of the inhibition zone (DIZ) (Bacillus subtilis): inactive
- diameter of the inhibition zone (DIZ) [1]: inactive
- diameter of the inhibition zone (DIZ) (Candida albicans): inactive
- diameter of the inhibition zone (DIZ) (Staphylococcus aureus): inactive
- diameter of the inhibition zone (DIZ) (Escherichia coli): inactive
- diameter of the inhibition zone (DIZ) (Saccharomyces cerevisiae): inactive
- diameter of the inhibition zone (DIZ) (Bacillus pumilus): inactive
- diameter of the inhibition zone (DIZ) [2]: inactive

Molecule: CCN(CC)c1ccc2c(c1)OC(/N=C/N(C)C)=C(C#N)C2c1ccc(Cl)cc1 (stereo unspecified)
- diameter of the inhibition zone (DIZ) (Bacillus subtilis): inactive
- diameter of the inhibition zone (DIZ) [1]: inactive
- diameter of the inhibition zone (DIZ) (Candida albicans): inactive
- diameter of the inhibition zone (DIZ) (Staphylococcus aureus): inactive
- diameter of the inhibition zone (DIZ) (Escherichia coli): inactive
- diameter of the inhibition zone (DIZ) (Saccharomyces cerevisiae): inactive
- diameter of the inhibition zone (DIZ) (Bacillus pumilus): inactive
- diameter of the inhibition zone (DIZ) [2]: inactive

Molecule: CCO/C=N/C1=C(C#N)C(c2ccc(Cl)cc2)c2ccc(N(CC)CC)cc2O1 (stereo unspecified)
- diameter of the inhibition zone (DIZ) (Bacillus subtilis): inactive
- diameter of the inhibition zone (DIZ) [1]: inactive
- diameter of the inhibition zone (DIZ) (Candida albicans): inactive
- diameter of the inhibition zone (DIZ) (Staphylococcus aureus): inactive
- diameter of the inhibition zone (DIZ) (Escherichia coli): inactive
- diameter of the inhibition zone (DIZ) (Saccharomyces cerevisiae): inactive
- diameter of the inhibition zone (DIZ) (Bacillus pumilus): inactive
- diameter of the inhibition zone (DIZ) [2]: inactive

Molecule: CCN(CC)c1ccc2c(c1)Oc1ncn(N)c(=N)c1C2c1ccc(Cl)cc1 (stereo unspecified)
- zone of inhibition at 25 µg/mL (Bacillus subtilis): 17 mm
- zone of inhibition at 25 µg/mL [1]: 24 mm
- zone of inhibition at 25 µg/mL (Candida albicans): 16 mm
- zone of inhibition at 25 µg/mL (Staphylococcus aureus): 26 mm
- zone of inhibition at 25 µg/mL (Escherichia coli): 17 mm
- zone of inhibition at 25 µg/mL (Saccharomyces cerevisiae): 24 mm
- zone of inhibition at 25 µg/mL (Bacillus pumilus): 27 mm
- zone of inhibition at 25 µg/mL [2]: 22 mm

Molecule: CCN(CC)c1ccc2c(c1)Oc1nc(C)[nH]c(=O)c1C2c1ccc(Cl)cc1 (stereo unspecified)
- diameter of the inhibition zone (DIZ) (Bacillus subtilis): inactive
- diameter of the inhibition zone (DIZ) [1]: inactive
- diameter of the inhibition zone (DIZ) (Candida albicans): inactive
- diameter of the inhibition zone (DIZ) (Staphylococcus aureus): inactive
- diameter of the inhibition zone (DIZ) (Escherichia coli): inactive
- diameter of the inhibition zone (DIZ) (Saccharomyces cerevisiae): inactive
- diameter of the inhibition zone (DIZ) (Bacillus pumilus): inactive
- diameter of the inhibition zone (DIZ) [2]: inactive

Molecule: CCN(CC)c1ccc2c(c1)OC(/N=C/c1ccccc1)=C(C#N)C2c1ccc(Cl)cc1 (stereo unspecified)
- diameter of the inhibition zone (DIZ) (Bacillus subtilis): inactive
- diameter of the inhibition zone (DIZ) [1]: inactive
- diameter of the inhibition zone (DIZ) (Candida albicans): inactive
- diameter of the inhibition zone (DIZ) (Staphylococcus aureus): inactive
- diameter of the inhibition zone (DIZ) (Escherichia coli): inactive
- diameter of the inhibition zone (DIZ) (Saccharomyces cerevisiae): inactive
- diameter of the inhibition zone (DIZ) (Bacillus pumilus): inactive
- diameter of the inhibition zone (DIZ) [2]: inactive

Molecule: NYSTATIN
- inhibition zone (IZ) (Saccharomyces cerevisiae): 24 mm

Molecule: CCOC(=O)C1=C(N)Oc2cc(N(CC)CC)ccc2C1c1ccc(Cl)cc1 (stereo unspecified)
- diameter of the inhibition zone (DIZ) (Bacillus subtilis): inactive
- diameter of the inhibition zone (DIZ) [1]: inactive
- diameter of the inhibition zone (DIZ) (Candida albicans): inactive
- diameter of the inhibition zone (DIZ) (Staphylococcus aureus): inactive
- diameter of the inhibition zone (DIZ) (Escherichia coli): inactive
- diameter of the inhibition zone (DIZ) (Saccharomyces cerevisiae): inactive
- diameter of the inhibition zone (DIZ) (Bacillus pumilus): inactive
- diameter of the inhibition zone (DIZ) [2]: inactive

Molecule: CCN(CC)c1ccc2c(-c3ccc(Cl)cc3)c(C#N)c(=O)oc2c1
- diameter of the inhibition zone (DIZ) (Bacillus subtilis): inactive
- diameter of the inhibition zone (DIZ) [1]: inactive
- diameter of the inhibition zone (DIZ) (Candida albicans): inactive
- diameter of the inhibition zone (DIZ) (Staphylococcus aureus): inactive
- diameter of the inhibition zone (DIZ) (Escherichia coli): inactive
- diameter of the inhibition zone (DIZ) (Saccharomyces cerevisiae): inactive
- diameter of the inhibition zone (DIZ) (Bacillus pumilus): inactive
- diameter of the inhibition zone (DIZ) [2]: inactive

Molecule: CC1(C)S[C@@H]2[C@H](NC(=O)[C@H](N)c3ccccc3)C(=O)N2[C@H]1C(=O)O [AMPICILLIN]
- zone of inhibition at 25 µg/mL (Bacillus subtilis): 25 mm
- zone of inhibition at 25 µg/mL [1]: 25 mm
- zone of inhibition at 25 µg/mL (Staphylococcus aureus): 26 mm
- zone of inhibition at 25 µg/mL (Escherichia coli): 25 mm
- zone of inhibition at 25 µg/mL (Bacillus pumilus): 20 mm
- zone of inhibition at 25 µg/mL [2]: 24 mm

Molecule: CCN(CC)c1ccc2c(c1)Oc1ncn(N)c(=N)c1C2c1ccc(Br)cc1 (stereo unspecified)
- zone of inhibition at 25 µg/mL (Bacillus subtilis): 15 mm
- zone of inhibition at 25 µg/mL [1]: 22 mm
- zone of inhibition at 25 µg/mL (Candida albicans): 15 mm
- zone of inhibition at 25 µg/mL (Staphylococcus aureus): 24 mm
- zone of inhibition at 25 µg/mL (Escherichia coli): 16 mm
- zone of inhibition at 25 µg/mL (Saccharomyces cerevisiae): 22 mm
- zone of inhibition at 25 µg/mL (Bacillus pumilus): 25 mm
- zone of inhibition at 25 µg/mL [2]: 21 mm

Molecule: CCN(CC)c1ccc2c(-c3ccc(Br)cc3)c(C#N)c(=O)oc2c1
- diameter of the inhibition zone (DIZ) (Bacillus subtilis): inactive
- diameter of the inhibition zone (DIZ) [1]: inactive
- diameter of the inhibition zone (DIZ) (Candida albicans): inactive
- diameter of the inhibition zone (DIZ) (Staphylococcus aureus): inactive
- diameter of the inhibition zone (DIZ) (Escherichia coli): inactive
- diameter of the inhibition zone (DIZ) (Saccharomyces cerevisiae): inactive
- diameter of the inhibition zone (DIZ) (Bacillus pumilus): inactive
- diameter of the inhibition zone (DIZ) [2]: inactive
